# Test results published in ChEMBL document CHEMBL1255475, “Mutant prevention concentrations of four carbapenems against gram-negative rods” (2010).
# What was measured:
# Assay type in all cases: functional
# [1] = test system: Escherichia coli; assay: Antibacterial activity against beta-lactamase-positive ESBL-positive Escherichia coli E465 incubated up to 7 days by agar dilution method; conditions: E465, 168 h
# Procedure, shortened: (§1)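 MIC by CLSI agar dilution, with quality-control strains in each run. Beta-lactamase status was set by 30 μg cefazolin Kirby-Bauer disk diffusion. ESBL status was set by cefotaxime and ceftazidime disks (30 μg) with and without clavulanic acid (10 μg).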
# [2] = test system: Klebsiella pneumoniae; assay: Antibacterial activity against beta-lactamase-positive ESBL-negative Klebsiella pneumoniae E481 assessed as mutant prevention concentration after overnight incubation
# Procedure, shortened: (§2)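 Overnight growth on blood trypticase soy agar (35°C, air) was resuspended in 0.9% saline and counted on drug-free Mueller-Hinton agar. […] Colonies were retested by agar dilution to confirm mutants. MPC was the lowest concentration preventing resistant-mutant growth.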
# [3] = test system: Klebsiella pneumoniae; assay: Antibacterial activity against beta-lactamase-positive ESBL-negative Klebsiella pneumoniae E477 incubated up to 7 days by agar dilution method; conditions: E477, 168 h
# [4] = test system: Klebsiella pneumoniae; assay: Antibacterial activity against beta-lactamase-positive ESBL-negative Klebsiella pneumoniae E477 assessed as mutant prevention concentration after overnight incubation; procedure, shortened: as §2
# [5] = test system: Escherichia coli; assay: Antibacterial activity against beta-lactamase-positive ESBL-negative Escherichia coli E484 incubated up to 7 days by agar dilution method; conditions: E484, 168 h
# [6] = test system: Escherichia coli; assay: Antibacterial activity against beta-lactamase-negative Escherichia coli E348 assessed as mutant prevention concentration after overnight incubation
# [7] = test system: Escherichia coli; assay: Antibacterial activity against beta-lactamase-negative Escherichia coli E345 incubated up to 7 days by agar dilution method; conditions: E345, 168 h
# [8] = test system: Klebsiella pneumoniae; assay: Antibacterial activity against beta-lactamase-positive ESBL-negative Klebsiella pneumoniae E480 assessed as mutant prevention concentration after overnight incubation; procedure, shortened: as §2
# [9] = test system: Klebsiella pneumoniae; assay: Antibacterial activity against beta-lactamase-positive ESBL-negative Klebsiella pneumoniae E474 incubated up to 7 days by agar dilution method; conditions: E474, 168 h
# [10] = test system: Klebsiella pneumoniae; assay: Antibacterial activity against beta-lactamase-negative Klebsiella pneumoniae E357 incubated up to 7 days by agar dilution method; conditions: E357, 168 h
# [11] = test system: Klebsiella pneumoniae; assay: Antibacterial activity against beta-lactamase-negative Klebsiella pneumoniae E418 incubated up to 7 days by agar dilution method; conditions: E418, 168 h
# [12] = test system: Klebsiella pneumoniae; assay: Antibacterial activity against beta-lactamase-positive ESBL-negative Klebsiella pneumoniae E481 incubated up to 7 days by agar dilution method; conditions: E481, 168 h
# [13] = test system: Escherichia coli; assay: Antibacterial activity against beta-lactamase-positive ESBL-negative Escherichia coli E437 incubated up to 7 days by agar dilution method; conditions: E437, 168 h; procedure, shortened: as §1
# [14] = test system: Escherichia coli; assay: Antibacterial activity against beta-lactamase-positive ESBL-positive Escherichia coli E451 assessed as mutant prevention concentration after overnight incubation; procedure, shortened: as §2
# [15] = test system: Escherichia coli; assay: Antibacterial activity against beta-lactamase-negative Escherichia coli E348 incubated up to 7 days by agar dilution method; conditions: E348, 168 h
# [16] = test system: Escherichia coli; assay: Antibacterial activity against beta-lactamase-positive ESBL-negative Escherichia coli E415 incubated up to 7 days by agar dilution method; conditions: E415, 168 h; procedure, shortened: as §1
# [17] = test system: Klebsiella pneumoniae; assay: Antibacterial activity against beta-lactamase-negative Klebsiella pneumoniae E419 assessed as mutant prevention concentration after overnight incubation; procedure, shortened: as §2
# [18] = test system: Klebsiella pneumoniae; assay: Antibacterial activity against beta-lactamase-negative Klebsiella pneumoniae E360 assessed as mutant prevention concentration after overnight incubation
# [19] = test system: Escherichia coli; assay: Antibacterial activity against beta-lactamase-positive ESBL-negative Escherichia coli E430 incubated up to 7 days by agar dilution method; conditions: E430, 168 h; procedure, shortened: as §1
# [20] = test system: Klebsiella pneumoniae; assay: Antibacterial activity against beta-lactamase-positive ESBL-negative Klebsiella pneumoniae E511 assessed as mutant prevention concentration after overnight incubation; procedure, shortened: as §2
# [21] = test system: Escherichia coli; assay: Antibacterial activity against beta-lactamase-positive ESBL-positive Escherichia coli E458 assessed as mutant prevention concentration after overnight incubation; procedure, shortened: as §2
# [22] = test system: Klebsiella pneumoniae; assay: Antibacterial activity against beta-lactamase-negative Klebsiella pneumoniae E358 assessed as mutant prevention concentration after overnight incubation
# [23] = test system: Escherichia coli; assay: Antibacterial activity against beta-lactamase-positive ESBL-negative Escherichia coli E415 assessed as mutant prevention concentration after overnight incubation; procedure, shortened: as §2
# [24] = test system: Klebsiella pneumoniae; assay: Antibacterial activity against beta-lactamase-positive ESBL-positive Klebsiella pneumoniae E478 assessed as mutant prevention concentration after overnight incubation; procedure, shortened: as §2
# [25] = test system: Klebsiella pneumoniae; assay: Antibacterial activity against beta-lactamase-positive ESBL-negative Klebsiella pneumoniae E507 assessed as mutant prevention concentration after overnight incubation; procedure, shortened: as §2
# [26] = test system: Klebsiella pneumoniae; assay: Antibacterial activity against beta-lactamase-negative Klebsiella pneumoniae E417 incubated up to 7 days by agar dilution method; conditions: E417, 168 h; procedure, shortened: as §1
# [27] = test system: Escherichia coli; assay: Antibacterial activity against beta-lactamase-positive ESBL-positive Escherichia coli E458 incubated up to 7 days by agar dilution method; conditions: E458, 168 h; procedure, shortened: as §1
# [28] = test system: Escherichia coli; assay: Antibacterial activity against beta-lactamase-positive ESBL-positive Escherichia coli E446 assessed as mutant prevention concentration after overnight incubation; procedure, shortened: as §2
# [29] = test system: Escherichia coli; assay: Antibacterial activity against beta-lactamase-positive ESBL-negative Escherichia coli E437 assessed as mutant prevention concentration after overnight incubation; procedure, shortened: as §2
# [30] = test system: Klebsiella pneumoniae; assay: Antibacterial activity against beta-lactamase-negative Klebsiella pneumoniae E417 assessed as mutant prevention concentration after overnight incubation
# [31] = test system: Klebsiella pneumoniae; assay: Antibacterial activity against beta-lactamase-positive ESBL-positive Klebsiella pneumoniae E475 assessed as mutant prevention concentration after overnight incubation; procedure, shortened: as §2
smiles,measurement,setting,value
C[C@@H](O)[C@H]1C(=O)N2C(C(=O)O)=C(S[C@@H]3CN[C@H](C(=O)Nc4cccc(C(=O)O)c4)C3)[C@H](C)[C@H]12,MIC,[1],0.25 µg/mL
same,MPC,[2],8 µg/mL
same,MIC,[3],8 µg/mL
same,MPC,[4],32 µg/mL
same,MIC,[5],8 µg/mL
same,MPC,[6],0.03 µg/mL
same,MIC,[7],0.008 µg/mL
same,MPC,[8],32 µg/mL
same,MIC,[9],4 µg/mL
same,MIC,[10],0.008 µg/mL
same,MIC,[11],0.06 µg/mL
same,MIC,[12],4 µg/mL
same,MIC,[13],0.06 µg/mL
same,MPC,[14],1 µg/mL
same,MIC,[15],0.008 µg/mL
same,MIC,[16],0.125 µg/mL
same,MPC,[17],0.03 µg/mL
same,MPC,[18],0.03 µg/mL
same,MIC,[19],0.06 µg/mL
same,MPC,[20],64 µg/mL
same,MPC,[21],0.5 µg/mL
same,MPC,[22],0.03 µg/mL
same,MPC,[23],0.5 µg/mL
same,MPC,[24],16 µg/mL
same,MPC,[25],64 µg/mL
same,MIC,[26],0.008 µg/mL
same,MIC,[27],0.03 µg/mL
same,MPC,[28],1 µg/mL
same,MPC,[29],0.125 µg/mL
same,MPC,[30],0.016 µg/mL
same,MPC,[31],16 µg/mL
